Results from PubChem BioAssay.
Activity calls are given as the source filed them.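 The calls were made as follows, unless noted: active = compounds giving at least 50% inhibition in the cell-based MKP-3 phosphatase rescue imaging test; inactive = the rest.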

Experiments:
[1] = inhibitors of TNFa-induced NFkB p65 translocation, primary screen, imaging, HUVEC, MLSMR starter and 10KST1 sets (AID 438;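 active = inhibition above 20% together with a positive visual image hit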;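 also: compound added about 3h40 before a 20 min TNFalpha stimulation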;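 as to inhibition: signal is the nuclear over cytoplasmic p65 intensity ratio per well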); conditions: HUVEC TNFa-induced p65 nuclear translocation; cell count: measured here: nuclei count (cytotoxicity indicator), at 2.08 µM; inhibition: at 2 µM, stronger effect = higher value, 0% TNFa-plus-vehicle, 100% no-TNFa wells
[2] = endothelial E-selectin expression blockers – imaging, HUVEC, immunofluorescence, MLSMR starter and 10KST1 sets, primary screen (AID 487;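 active = visually confirmed hit in the image check and inhibition above 20%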;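 as to inhibition: signal is fraction of cell area covered by stained E-selectin grains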;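 as to nuclei count: 100% = median nuclei count of all wells on the same plate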); conditions: HUVEC TNFalpha-induced E-selectin immunofluorescence imaging, at 2 µM; inhibition: stronger effect = higher value; nuclei count: measured here: cell number, toxicity
[3] = Primary imaging screen for DUSP6 inhibitors that restore phospho-Erk in transfected HeLa cells, chemical complementation (AID 609); conditions: HeLa MKP-3 transfected, phospho-Erk imaging KS statistic, at 10 µM, cells stimulated with TPA for 15 min;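 as to inhibition: phospho-Erk level distribution per well compared with pooled transfected vehicle control wells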
[4] = molecular target: Dual specificity protein phosphatase 6 (Homo sapiens) (UniProt Q16828); assay: as above; conditions: HeLa MKP-3 transfected, phospho-Erk imaging KS statistic; at 10 µM; stronger effect = higher value; cells stimulated with TPA for 15 min
Chain of Dual specificity protein phosphatase 6 (Homo sapiens) (Q16828 whole entry, looked up): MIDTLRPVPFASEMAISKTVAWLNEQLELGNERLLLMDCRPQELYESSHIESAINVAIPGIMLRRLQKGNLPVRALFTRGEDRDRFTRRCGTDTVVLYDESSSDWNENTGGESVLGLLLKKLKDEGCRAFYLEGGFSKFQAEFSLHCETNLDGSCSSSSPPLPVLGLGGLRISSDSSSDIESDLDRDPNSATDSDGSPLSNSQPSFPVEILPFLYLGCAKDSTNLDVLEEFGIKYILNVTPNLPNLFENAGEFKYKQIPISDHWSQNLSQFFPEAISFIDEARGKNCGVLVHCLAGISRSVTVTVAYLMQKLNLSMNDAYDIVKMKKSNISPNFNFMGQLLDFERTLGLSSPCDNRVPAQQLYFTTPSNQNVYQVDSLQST

[5] = molecular target: Voltage-gated potassium channel subunit beta-2 (Rattus norvegicus) (UniProt P62483); assay: inhibitors of rat Kvbeta2 reductase activity – biochemical, NADPH fluorescence, primary screen (AID 622;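 active = fluorescence slope higher than the sample average by over 3 SD, cut at about -0.22 in these data, passing the limit was not always enough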;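 also: slope of raw intensity against log time taken from 70 to 1610 s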); conditions: recombinant KvBeta, 4-cyanobenzaldehyde reduction, at 10 µM, stronger effect = higher value
Chain of Voltage-gated potassium channel subunit beta-2 (Rattus norvegicus) (P62483 whole entry, looked up): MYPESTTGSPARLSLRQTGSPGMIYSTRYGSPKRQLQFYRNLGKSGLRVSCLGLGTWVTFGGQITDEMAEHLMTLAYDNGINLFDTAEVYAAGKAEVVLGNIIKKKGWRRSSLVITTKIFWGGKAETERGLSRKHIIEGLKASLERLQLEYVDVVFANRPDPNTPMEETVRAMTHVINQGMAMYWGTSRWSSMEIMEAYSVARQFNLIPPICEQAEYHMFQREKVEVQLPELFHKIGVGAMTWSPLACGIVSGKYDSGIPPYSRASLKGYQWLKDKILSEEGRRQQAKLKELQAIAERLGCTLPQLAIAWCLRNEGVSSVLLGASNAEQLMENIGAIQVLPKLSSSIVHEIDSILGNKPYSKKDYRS

[6] = molecular target: Voltage-gated potassium channel subunit beta-2 (Rattus norvegicus) (UniProt P62483); assay: enhancers of rat Kvbeta2 NADPH turnover – biochemical, NADPH fluorescence, primary screen (AID 623;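 active = NADPH fluorescence slope more negative than the mean of all samples by about 3 SD, 99.7% confidence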;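 also: fluorescence intensity change per second fitted from 20 to 320 s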); conditions: Recombinant KvBeta, NADPH fluorescence decrease slope, 10 min; at 10 µM; stronger effect = lower value
[7] = molecular target: Alpha-2C adrenergic receptor (Homo sapiens) (UniProt P18825); assay: compounds altering alpha2C-coupled GIRK flux – cell-based, HEK293 alpha2C/GIRK1/2, thallium flux, primary screen (AID 624;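 active = fluorescence slope after compound addition differing from the mean of all screened samples at 99.7% confidence, in either direction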;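 also: slope of fluorescence ratio to pre-addition baseline per second over 15 to 24 s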); conditions: thallium flux BTC fluorescence, at 10 µM, actives lie on both sides
Chain of Alpha-2C adrenergic receptor (Homo sapiens) (P18825 whole entry, looked up): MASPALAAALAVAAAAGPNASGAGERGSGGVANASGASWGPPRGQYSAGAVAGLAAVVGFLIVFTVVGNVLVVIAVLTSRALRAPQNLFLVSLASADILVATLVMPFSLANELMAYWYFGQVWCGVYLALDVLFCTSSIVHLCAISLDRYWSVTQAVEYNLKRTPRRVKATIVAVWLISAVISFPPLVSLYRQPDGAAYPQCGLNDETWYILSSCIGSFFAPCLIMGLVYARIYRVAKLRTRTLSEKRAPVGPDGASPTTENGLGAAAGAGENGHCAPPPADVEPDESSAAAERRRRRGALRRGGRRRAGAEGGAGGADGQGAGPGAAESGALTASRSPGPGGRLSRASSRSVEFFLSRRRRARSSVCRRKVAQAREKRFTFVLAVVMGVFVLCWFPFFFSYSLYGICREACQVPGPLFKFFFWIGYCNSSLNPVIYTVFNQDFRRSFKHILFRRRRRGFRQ

[8] = inhibitors of larval lipid processing in zebrafish, primary screen, whole organism, PED6 fluorescence, gall bladder and intestine (AID 686;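 active = a full or partial loss of lipid-probe fluorescence in the fish gall bladder, intestine or both, judged by eye; inactive = no fluorescence loss, or compound toxic to the fish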;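 also: larvae 5 to 7 days old with five fish per well; signal comes from phospholipase A2 cleavage of quenched PED6 carried via bile; overnight exposure to compound and PED6 before scoring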); conditions: Zebrafish larvae PED6 lipid processing, fluorescence scoring; screened at 20 µM (by protocol)
Outline: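 Test system – live zebrafish larvae aged 5-7 days, whole organism · Buffer or medium – E3 fish medium · Reagent – quenched phospholipase substrate PED6, 100 nM final, ingested by larvae · Doses – 20 µM single dose · Incubation – overnight compound and PED6 incubation · Technique – visual fluorescence microscopy scoring of gall bladder, gut · Read-out basis – visual per-well fluorescence inhibition score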

[9] = loss of swimming-algae plug formation – whole organism, Chlamydomonas reinhardtii, WT vs cilia-less mutant, absorbance, 96-well, primary screen (AID 463189;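 active = inhibition at or above 50% relative to wild type and mutant plate controls; inactive = inhibition below 50%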;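 also: 0% = wild type cc124 cells in DMSO and 100% = ciliumless bld1 mutant cells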); conditions: Chlamydomonas reinhardtii gravitaxis, OD600 absorbance, 2 days; at 10 µM; stronger effect = higher value
[10] = measured here: cell density z-score
[11] = measured here: nuclear c-Myc green intensity z-score
[12] = measured here: nuclear pErk red intensity z-score, stronger effect = higher value

Row | SMILES | cell count [1] | inhibition [1] | inhibition [2] | nuclei count [2] [%] | z-score [3, 10] | z-score [3, 11] | z-score [3, 12] | inhibition [4] | fluorescence slope [5] | NADPH fluorescence slope [6] | slope [7] | outcome [8] | inhibition [9]
1 | CCOc1ccccc1N1CCN(c2nc3ccccc3nc2C(C#N)C(=O)OC(C)C)CC1 (stereo unspecified) | 451 | -7.4% (inactive) | -161% (inactive) | 148 | -1.19 | -0.0935 | 0.236 | -10.1% (inactive) | -0.399 (inactive) | -2.9e-05 (inactive) | 0.00483 (inactive) | inactive | 10.3% (inactive)
2 | CSCCC(CO)NC(=O)OCc1ccccc1 (stereo unspecified) | 562 | -15% (inactive) | -130% (inactive) | 142 | 1.72 | -0.612 | -0.962 | 3.97% (inactive) | -0.503 (inactive) | -8.5e-05 (inactive) | 0.00774 (inactive) | inactive | 2.98% (inactive)
3 | CC(C)Oc1ccc(/C(O)=C2/C(=O)C(=O)N(CCN(C)C)C2c2ccco2)cc1 (stereo unspecified) | 481 | -1% (inactive) | -6.9% (inactive) | 112 | -0.569 | -0.19 | -0.239 | -1.12% (inactive) | -0.324 (inactive) | 1.4e-05 (inactive) | 0.00581 (inactive) | inactive | 6.02% (inactive)
4 | CC(=O)Nc1cccc(NC(=O)CSc2nc(C)c(C)c(C)c2C#N)c1 | 546 | -8.2% (inactive) | 28% (inactive) | 174 | 0.636 | 0.622 | -1.1 | -4.27% (inactive) | -0.4 (inactive) | -9.2e-06 (inactive) | 0.0055 (inactive) | inactive | -2.25% (inactive)
5 | CC(C)OC(=O)C(C#N)c1nc2ccccc2nc1N1CCN(Cc2ccc3c(c2)OCO3)CC1 (stereo unspecified) | 351 | -4.7% (inactive) | -35.2% (inactive) | 129 | -0.0424 | 0.237 | -0.926 | 3.5% (inactive) | -0.459 (inactive) | -0.000113 (inactive) | 0.00323 (inactive) | inactive | 17% (inactive)
6 | CCCCOc1ccc(CN(C)c2ncnc(N)n2)cc1 | 657 | -1.7% (inactive) | -51.5% (inactive) | 180 | -0.491 | 0.207 | -0.506 | 5.57% (inactive) | -0.503 (inactive) | -0.00011 (inactive) | 0.00652 (inactive) | inactive | 29.8% (inactive)
7 | CCOC(=O)CC(=O)CSc1nc2c(cc1C#N)CCCCC2 | 510 | -8.3% (inactive) | -29.1% (inactive) | 114 | -0.0989 | -0.82 | 0.239 | 6.51% (inactive) | -0.342 (inactive) | -3e-05 (inactive) | 0.00873 (inactive) | inactive | 12.7% (inactive)
8 | O=C(NCc1ccco1)c1ccc(=O)oc1 | 352 | -6% (inactive) | -89.9% (inactive) | 167 | 0.958 | 0.118 | -1.31 | 23.4% (inactive) | -0.471 (inactive) | -0.000178 (inactive) | 0.00508 (inactive) | inactive | 2.62% (inactive)
9 | O=C(c1cncc(Br)c1)N1CCCc2ccccc21 | 517 | -1.1% (inactive) | 51.3% (inactive) | 97.5 | 0.808 | -0.814 | -0.316 | -7.86% (inactive) | -0.448 (inactive) | -1.4e-05 (inactive) | 0.00474 (inactive) | inactive | -3.67% (inactive)
10 | Cc1ccc(N(CN2C(=O)NC(C)(C)C2=O)CN2C(=O)NC(C)(C)C2=O)cc1 | 465 | 5.9% (inactive) | -355% (inactive) | 156 | 0.539 | 0.101 | 0.322 | 2.71% (inactive) | -0.315 (inactive) | -9.5e-06 (inactive) | 0.00542 (inactive) | inactive | 5.64% (inactive)
11 | Cn1c(O)c(C=Nc2ccc(Cc3ccncc3)cc2)c(=O)n(C)c1=O | 642 | 6.6% (inactive) | -91% (inactive) | 136 | -1.1 | -0.451 | 0.687 | 4.25% (inactive) | -0.486 (inactive) | -9.5e-05 (inactive) | 0.00577 (inactive) | inactive | -1.46% (inactive)
12 | CCOc1nc(Oc2cccc(C(=O)O)c2)nc(Oc2cccc(C(=O)O)c2)n1 | 627 | -14.8% (inactive) | -46.5% (inactive) | 182 | 0.0666 | 0.636 | -0.0605 | -1.12% (inactive) | -0.538 (inactive) | -3.4e-05 (inactive) | 0.00497 (inactive) | inactive | 6.3% (inactive)
13 | CCOC(=O)CSc1nc2ccccc2c(=O)n1C | 636 | -9.5% (inactive) | -24.4% (inactive) | 170 | -0.479 | 1.67 | 1.83 | -5.89% (inactive) | -0.523 (inactive) | -3.8e-05 (inactive) | 0.00573 (inactive) | inactive | -11.1% (inactive)
14 | CCOC(=O)c1cc2cc(OC)ccc2[nH]1 | 596 | -5.3% (inactive) | -44.6% (inactive) | 87.4 | -0.384 | 1.83 | 0.163 | 5.57% (inactive) | -0.497 (inactive) | -9.6e-05 (inactive) | 0.00467 (inactive) | inactive | 26.5% (inactive)
15 | CCOc1cccc(-c2nnc3sc(-c4cccs4)nn23)c1 | 464 | -0.1% (inactive) | -85.6% (inactive) | 99.8 | -0.8 | 1.1 | 0.15 | -2.47% (inactive) | -0.456 (inactive) | -6.5e-05 (inactive) | 0.00982 (inactive) | inactive | 18.9% (inactive)
16 | CCOc1ccc(-n2c3nc4ccccc4nc3c3c(=O)n(Cc4ccco4)cnc32)cc1 | 381 | -13% (inactive) | -105% (inactive) | 171 | 0.174 | 0.579 | -1.27 | -7.01% (inactive) | -0.417 (inactive) | -0.000107 (inactive) | 0.00519 (inactive) | inactive | -0.886% (inactive)
17 | C[C@@H]1C[C@H](Nc2ccccc2)c2ccccc2N1C(=O)c1cccnc1 | 539 | -1.7% (inactive) | 3.9% (inactive) | 159 | 2.9 | -1.02 | 0.461 | 25.7% (inactive) | -0.265 (inactive) | 6.9e-06 (inactive) | 0.00503 (inactive) | inactive | 0.503% (inactive)
18 | COc1ccc(-c2ncncc2-c2csc(C)n2)c(O)c1 | 573 | -4.5% (inactive) | -141% (inactive) | 135 | 0.355 | -1.54 | -0.34 | 1.9e-07% (inactive) | -0.509 (inactive) | -3.3e-05 (inactive) | 0.00463 (inactive) | inactive | 3.68% (inactive)
19 | O=C(Nc1ccc(Cl)cn1)C1CCCN1S(=O)(=O)c1ccccc1 (stereo unspecified) | 365 | 4.7% (inactive) | -101% (inactive) | 154 | 2.19 | 0.087 | -0.0829 | 11.3% (inactive) | -0.415 (inactive) | -4e-05 (inactive) | 0.00596 (inactive) | inactive | -3.35% (inactive)
20 | COc1cc(C)nc(Oc2ccc(OCCOc3ccc(C)cc3)nn2)n1 | 440 | -2.4% (inactive) | -191% (inactive) | 163 | 0.149 | -0.102 | 0.972 | 2.46% (inactive) | -0.415 (inactive) | -3.1e-05 (inactive) | 0.00505 (inactive) | inactive | 3.2% (inactive)
21 | COc1ccc(-c2nn3c(-c4ccccn4)nnc3s2)cc1OC | 638 | -8.9% (inactive) | 36.9% (inactive) | 169 | 0.845 | -0.297 | -0.421 | -2.47% (inactive) | -0.407 (inactive) | -0.000141 (inactive) | 0.00665 (inactive) | inactive | 22% (inactive)
22 | CCOC(=O)C1=C(C(C)=O)C(c2cccnc2)C(C#N)=C(N)O1 (stereo unspecified) | 548 | -5.1% (inactive) | -109% (inactive) | 228 | 0.844 | -1.11 | -0.0919 | 6.04% (inactive) | -0.369 (inactive) | -1e-05 (inactive) | 0.00521 (inactive) | inactive | 12.1% (inactive)
23 | Cc1cccc(Nc2ncnc3ccccc23)c1 | 458 | -5.2% (inactive) | -1% (inactive) | 123 | -0.619 | 0.167 | -0.509 | 18.2% (inactive) | -0.519 (inactive) | -6.7e-05 (inactive) | 0.00506 (inactive) | inactive | 2.93% (inactive)
24 | Cc1cc(C)nc(NC2=NCC(=O)N2c2cccc(Cl)c2)n1 | 581 | -4.9% (inactive) | -200% (inactive) | 141 | 1.05 | 1.03 | -2.43 | 15.9% (inactive) | -0.517 (inactive) | -4.2e-05 (inactive) | 0.00561 (inactive) | inactive | -3.6% (inactive)
25 | COCCn1c(N)c(C(=O)NCC2CCCO2)c2nc3ccccc3nc21 (stereo unspecified) | 564 | -8.3% (inactive) | -74.5% (inactive) | 106 | 0.365 | -2.02 | 0.128 | -11.5% (inactive) | -0.0102 (inactive) | 7e-06 (inactive) | 0.00477 (inactive) | inactive | 26.2% (inactive)
26 | COc1ccc(CCn2c(C)ccc2C)cc1OC | 476 | -5.7% (inactive) | -58.3% (inactive) | 112 | -0.324 | 0.735 | -0.301 | 3.66% (inactive) | -0.488 (inactive) | -8e-05 (inactive) | 0.00401 (inactive) | inactive | -7.78% (inactive)
27 | C=CCOC(=O)C1=C(C)OC(N)=C(C#N)C1c1ccoc1 (stereo unspecified) | 564 | 2.9% (inactive) | -24.3% (inactive) | 166 | -0.735 | -0.099 | 0.124 | 2.46% (inactive) | -0.32 (inactive) | 2.2e-05 (inactive) | 0.00536 (inactive) | inactive | 26.4% (inactive)
